Measurements: ChEMBL document CHEMBL2021847, “Identification of fused-ring alkanoic acids with improved pharmacokinetic profiles that act as G protein-coupled receptor 40/free fatty acid receptor 1 agonists” (J Med Chem, 2012)
Calls of active or inactive are those of the source. The calls are words filed in the database; no cut-off is given here.

How the values were obtained:
[1] = molecular target: T1, Free fatty acid receptor 1 (Homo sapiens, UniProt O14842); experiment: Agonist activity at human […] receptor expressed in CHO cells assessed as increase in intracellular calcium concentration after 90 secs by FLIPR assay in presence of 0.1% BSA; format: functional, cell-based
How it was run: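 CHO dhfr cells stably expressing human GPR40/FFA1 (NM_005303) plated and held overnight at 37 °C in 5% CO2. Loaded 60 min at 37 °C with Fluo 4-AM 2.5 μg/mL, probenecid 2.5 mmol/L and 0.1% fatty acid-free BSA. Compounds added over a concentration range, Ca2+ rise followed 90 s. Response scaled between vehicle (0%) and 10 μM γ-linolenic acid (100%).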

[2] = Octanol-water partition coefficient, log D of the compound at pH 7.4 by reverse-phase liquid chromatography; format: physicochemical
[3] = molecular target: T1, Free fatty acid receptor 1; experiment: Displacement of 3-[4-({2',6'-dimethyl-6-[(4-[3H])-phenylmethoxy]biphenyl-3-yl}methoxy)phenyl] propanoic acid from human GPR40 receptor expressed in CHO cells after 90 mins by scintillation counting in presence of 0.2% BSA; format: cell-based
How it was run: (§1)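 Membranes from CHO lines stably expressing human or rat GPR40/FFA1, in Tris-HCl pH 7.5 with EDTA, protease inhibitors, 0.05% CHAPS and 0.2% fatty acid-free BSA. Tritiated ligand at 2 or 6 nmol/L with graded test compound, 90 min at room temperature. Filter harvest, scintillation counting. Nonspecific binding with 10 μmol/L unlabeled ligand. IC50 by nonlinear regression, Ki via Cheng–Prusoff with measured Kd. Averages of n = 2 or 3.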

[4] = molecular target: Free fatty acid receptor 1 (Rattus norvegicus, UniProt Q8K3T4); experiment: Displacement of 3-[4-({2',6'-dimethyl-6-[(4-[3H])-phenylmethoxy]biphenyl-3-yl}methoxy)phenyl] propanoic acid from rat GPR40 receptor expressed in CHO cells after 90 mins by scintillation counting in presence of 0.2% BSA; format: cell-based; how it was run: as §1
[5] = molecular target: T1, Free fatty acid receptor 1; experiment: Agonist activity at human […] receptor expressed in CHO cells assessed as increase in intracellular calcium concentration at 10 uM after 90 secs by FLIPR assay in presence of 0.1% BSA relative to control; format: functional, cell-based
How it was run: (§2)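 CHO dhfr cells stably expressing human GPR40/FFA1 (NM_005303) plated, incubated overnight at 37 °C in 5% CO2. Loaded 60 min at 37 °C with Fluo 4-AM (2.5 μg/mL), probenecid (2.5 mmol/L), 0.1% fatty acid-free BSA. Ca2+ rise monitored by FLIPR for 90 s after compound addition. Response expressed as % of 10 μM γ-linolenic acid response, vehicle-corrected.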

[6] = molecular target: T1, Free fatty acid receptor 1; experiment: Agonist activity at human […] receptor expressed in CHO cells assessed as increase in intracellular calcium concentration at 1 uM after 90 secs by FLIPR assay in presence of 0.1% BSA relative to control; format: functional, cell-based; how it was run: as §2
[7] = test system: Rattus norvegicus; experiment: Antidiabetic activity in Wistar fatty rat assessed as decrease in plasma glucose level at 10 mg/kg, po administered as single dose 4 hrs prior to glucose challenge measured after 120 mins by OGTT; format: functional, organism-based; set-up: dose 10 mg/kg
How it was run: (§3)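 Female Wistar fatty rats aged 17−19 weeks, fasted overnight. Given compound orally (10 mg/kg) or vehicle (0.5% methylcellulose), with oral glucose 1 g/kg 4 h later. Tail-vein sampling pre-dose, at 0, and at 10–120 min. Glucose by autoanalyzer, insulin by RIA.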

[8] = test system: Rattus norvegicus; experiment: Antidiabetic activity in Wistar fatty rat assessed as decrease in plasma glucose level at 1 to 10 mg/kg, po administered as single dose 1 hr prior to glucose challenge measured after 120 mins by OGTT; format: functional, organism-based
How it was run: (§4)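 Female Wistar fatty rats aged 17−19 weeks, fasted overnight. Dosed orally in 0.5% methylcellulose (vehicle control), then given oral glucose 1 g/kg 1 h later. Tail-vein blood taken pre-dose, at 0, and at 10, 30, 60 and 120 min. Glucose by autoanalyzer, insulin by RIA. Glucose AUC0−120 min and incremental insulin AUC0−120 min calculated. n = 6, one-tailed Williams test versus vehicle.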

[9] = test system: Rattus norvegicus; experiment: Antidiabetic activity in Wistar fatty rat assessed as increase in plasma insulin level at 10 mg/kg, po administered as single dose 4 hrs prior to glucose challenge measured after 120 mins by OGTT; format: functional, organism-based; set-up: dose 10 mg/kg; how it was run: as §3
[10] = test system: Rattus norvegicus; experiment: Antidiabetic activity in po dosed Wistar fatty rat assessed as increase in plasma insulin level administered as single dose 1 hr prior to glucose challenge measured after 120 mins by OGTT; format: functional; conditions: read-out: MED; how it was run: as §4
[11] = test system: Rattus norvegicus; experiment: Antidiabetic activity in po dosed Wistar fatty rat assessed as decrease in plasma glucose level administered as single dose 1 hr prior to glucose challenge measured after 120 mins by OGTT; format: functional; conditions: read-out: MED; how it was run: as §4
[12] = test system: Rattus norvegicus; experiment: Antidiabetic activity in Wistar fatty rat assessed as increase in plasma insulin level at 1 to 10 mg/kg, po administered as single dose 1 hr prior to glucose challenge measured after 120 mins by OGTT; format: functional, organism-based; how it was run: as §4

Free fatty acid receptor 1 (Rattus norvegicus, UniProt Q8K3T4), sequence (Q8K3T4 whole entry): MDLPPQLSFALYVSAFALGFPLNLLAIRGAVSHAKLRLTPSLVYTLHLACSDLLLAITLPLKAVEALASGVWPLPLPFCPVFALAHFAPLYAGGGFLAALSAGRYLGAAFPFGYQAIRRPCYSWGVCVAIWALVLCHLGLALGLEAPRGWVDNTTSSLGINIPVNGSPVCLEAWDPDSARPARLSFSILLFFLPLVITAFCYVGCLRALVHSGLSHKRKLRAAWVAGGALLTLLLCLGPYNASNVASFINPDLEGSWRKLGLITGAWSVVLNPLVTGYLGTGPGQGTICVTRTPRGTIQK
T1 sequence (O14842 whole entry): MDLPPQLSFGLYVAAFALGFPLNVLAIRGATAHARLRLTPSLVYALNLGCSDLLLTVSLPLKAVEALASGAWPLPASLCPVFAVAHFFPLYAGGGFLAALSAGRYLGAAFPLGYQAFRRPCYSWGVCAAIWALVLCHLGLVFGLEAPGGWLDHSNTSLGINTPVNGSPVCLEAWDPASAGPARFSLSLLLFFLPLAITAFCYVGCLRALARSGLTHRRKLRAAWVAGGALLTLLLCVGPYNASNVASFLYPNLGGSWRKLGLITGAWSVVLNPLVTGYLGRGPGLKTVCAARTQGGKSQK

Structure (SMILES): Cc1cc(C)c(-c2cccc(COc3ccc4c(c3)OCC4CC(=O)O)c2)c(C)c1 (centres undefined)
- EC50 [1]: 33 nM
- chromatographic logD [2]: 4.47
- Ki [3]: 36 nM
- Ki [4]: 130 nM

Structure (SMILES): CCOCCOc1cc(C)c(-c2cccc(COc3ccc4c(c3)CC(C(=O)O)C4)c2)c(C)c1 (centres undefined)
- EC50 [1]: 960 nM
- chromatographic logD [2]: 4.11
- Ki [3]: > 10000 nM
- Ki [4]: > 10000 nM

Structure (SMILES): Cc1ccc(-c2cccc(COc3ccc4c(c3)OCC4CC(=O)O)c2)c(C)c1 (centres undefined)
- EC50 [1]: 29 nM
- chromatographic logD [2]: 4.15
- Ki [3]: 57 nM
- Ki [4]: 1600 nM

Structure (SMILES): O=C(O)CC1COc2cc(OCc3cccc(-c4csc5ccccc45)c3)ccc21 (centres undefined)
- EC50 [1]: 39 nM
- chromatographic logD [2]: 3.99
- Ki [3]: 290 nM
- Ki [4]: > 10000 nM

Structure (SMILES): Cc1cccc(C)c1-c1cccc(COc2ccc3c(n2)CCC3CC(=O)O)c1 (centres undefined)
- EC50 [1]: 570 nM
- chromatographic logD [2]: 3.88
- Ki [3]: > 10000 nM
- Ki [4]: > 10000 nM

Structure (SMILES): O=C(O)CC1COc2cc(OCc3cccc(-c4ccc5sccc5c4)c3)ccc21 (centres undefined)
- EC50 [1]: 180 nM
- chromatographic logD [2]: 3.97
- Ki [3]: 570 nM
- Ki [4]: > 10000 nM

Structure (SMILES): Cc1cccc(C)c1-c1cccc(COc2ccc3c(c2)CCCCC3CC(=O)O)c1 (centres undefined)
- EC50 [1]: 940 nM
- chromatographic logD [2]: 5.02

Structure (SMILES): CCOCCOc1cc(C)c(-c2cccc(COc3ccc4c(c3)CCC(C(=O)O)C4)c2)c(C)c1 (centres undefined)
- EC50 [1]: 140 nM
- chromatographic logD [2]: 4.33
- Ki [3]: 280 nM
- Ki [4]: > 10000 nM

Structure (SMILES): Cc1cccc(C)c1-c1cc(COc2ccc3c(c2)OCC3CC(=O)O)ccc1OCc1ccccc1 (centres undefined)
- EC50 [1]: 10 nM
- chromatographic logD [2]: 4.53
- Ki [3]: 6.9 nM
- Ki [4]: 170 nM

Structure (SMILES): Cc1cccc(C)c1-c1cccc(COc2ccc3c(c2)OCCC(C(=O)O)C3)c1 (centres undefined)
- EC50 [1]: 70 nM
- chromatographic logD [2]: 4.05

Structure (SMILES): COc1ccc(COc2ccc3c(c2)OCC3CC(=O)O)cc1-c1c(C)cccc1C (centres undefined)
- EC50 [1]: 24 nM
- chromatographic logD [2]: 3.31
- Ki [3]: 130 nM
- Ki [4]: 1600 nM

Structure (SMILES): Cc1cccc(C)c1-c1cccc(COc2ccc3c(c2)OCC3CC(=O)O)c1 (centres undefined)
- EC50 [1]: 27 nM
- chromatographic logD [2]: 3.88

Structure (SMILES): CCOCCOc1cc(C)c(-c2cccc(COc3ccc4c(c3)COC4CC(=O)O)c2)c(C)c1 (centres undefined)
- EC50 [1]: 91 nM
- chromatographic logD [2]: 3.61
- Ki [3]: 390 nM
- Ki [4]: 67 nM

Structure (SMILES): CCOCCOc1cc(C)c(-c2cccc(CNc3ccc4c(c3)OCC4CC(=O)O)c2)c(C)c1 (centres undefined)
- EC50 [1]: 48 nM
- chromatographic logD [2]: 3.13
- Ki [3]: 43 nM
- Ki [4]: 110 nM

Structure (SMILES): Cc1cc(OCc2ccccc2)cc(C)c1-c1cccc(COc2ccc3c(c2)OCC3CC(=O)O)c1 (centres undefined)
- EC50 [1]: 28 nM
- chromatographic logD [2]: 5.03
- Ki [3]: 18 nM
- Ki [4]: 100 nM

Structure (SMILES): Cc1cccc(C)c1-c1cccc(COc2ccc3c(c2)CCCC3CC(=O)O)c1 (centres undefined)
- EC50 [1]: 27 nM
- chromatographic logD [2]: 4.7

Structure (SMILES): CCOCCOc1cc(C)c(-c2cccc(COc3ccc4c(c3)CC(CC(=O)O)C4)c2)c(C)c1 (centres undefined)
- EC50 [1]: 84 nM
- chromatographic logD [2]: 4.39
- Ki [3]: 270 nM
- Ki [4]: > 10000 nM

Structure (SMILES): CCOCCOc1cc(C)c(-c2cccc(COc3ccc4c(c3)CC(=O)N4CC(=O)O)c2)c(C)c1
- Efficacy [5]: 59%
- Efficacy [6]: 2%
- chromatographic logD [2]: 3.41
- Ki [3]: > 10000 nM
- Ki [4]: > 10000 nM

Structure (SMILES): CCOCCOc1cc(C)c(-c2cccc(COc3ccc4c(c3)OCC4CC(=O)O)c2)c(C)c1 (centres undefined)
- Activity [7]: Active
- Activity [8]: Active
- Activity [9]: Active
- minimal effective dose [10]: 10 mg/kg
- chromatographic logD [2]: 3.83
- minimal effective dose [11]: 10 mg/kg
- Activity [12]: Active
- Ki [4]: 200 nM

Structure (SMILES): Cc1cccc(C)c1-c1cccc(COc2ccc3c(c2)CCC3CC(=O)O)c1 (centres undefined)
- EC50 [1]: 33 nM
- chromatographic logD [2]: 4.4

Structure (SMILES): Cc1cccc(C)c1-c1cccc(COc2ccc3c(c2)CC3CC(=O)O)c1 (centres undefined)
- EC50 [1]: 69 nM
- chromatographic logD [2]: 4.12
- Ki [3]: 1200 nM
- Ki [4]: > 10000 nM

Structure (SMILES): Cc1cccc(C)c1-c1cccc(COc2ccc3c(ccn3CC(=O)O)c2)c1
- Efficacy [5]: 101%
- Efficacy [6]: 2%
- chromatographic logD [2]: 3.93
- Ki [3]: > 10000 nM
- Ki [4]: > 10000 nM

Structure (SMILES): Cc1ccc2ccccc2c1-c1cccc(COc2ccc3c(c2)OCC3CC(=O)O)c1 (centres undefined)
- EC50 [1]: 21 nM
- chromatographic logD [2]: 4.33
- Ki [3]: 41 nM
- Ki [4]: 470 nM

Structure (SMILES): Cc1cccc(C)c1-c1cccc(COc2ccc3c(CC(=O)O)coc3c2)c1
- EC50 [1]: 4900 nM
- chromatographic logD [2]: 4.04

Structure (SMILES): CCOCCOc1cc(C)c(-c2cccc(COc3ccc4c(c3)CCC(CC(=O)O)C4)c2)c(C)c1 (centres undefined)
- EC50 [1]: 510 nM
- chromatographic logD [2]: 4.67
- Ki [3]: 2100 nM
- Ki [4]: > 10000 nM
